# How the values were obtained:
# [1] = biological target: Tyrosine-protein kinase Fer (Homo sapiens, UniProt P16591); assay: Inhibition of FER in human HeLa cells lysate pre incubated for 15 mins followed by ATP acyl phosphate probe addition and measured after 10 mins by LC-MS/MS analysis; format: subcellular
# [2] = Inhibition of MST4/YSK1 in human HeLa cells lysate at 50 uM pre incubated for 15 mins followed by ADP acyl phosphate probe addition and measured after 10 mins by LC-MS/MS analysis relative to control; settings: 25 min, condition cancer
# [3] = biological target: Glycogen synthase kinase-3 beta (Homo sapiens, UniProt P49841); assay: Inhibition of GSK3B isoform 2 in human HeLa cells lysate at 50 uM pre incubated for 15 mins followed by ATP acyl phosphate probe addition and measured after 10 mins by LC-MS/MS analysis relative to control; format: subcellular; settings: time 25.0 min
# [4] = biological target: T1, Phosphatidylinositol 5-phosphate 4-kinase type-2 alpha (Homo sapiens) (UniProt P48426); assay: Inhibition of PIP5K2A in human HeLa cells lysate at 50 uM pre incubated for 15 mins followed by ATP acyl phosphate probe addition and measured after 10 mins by LC-MS/MS analysis relative to control; format: subcellular; settings: time 25.0 min
# T1 sequence (whole entry): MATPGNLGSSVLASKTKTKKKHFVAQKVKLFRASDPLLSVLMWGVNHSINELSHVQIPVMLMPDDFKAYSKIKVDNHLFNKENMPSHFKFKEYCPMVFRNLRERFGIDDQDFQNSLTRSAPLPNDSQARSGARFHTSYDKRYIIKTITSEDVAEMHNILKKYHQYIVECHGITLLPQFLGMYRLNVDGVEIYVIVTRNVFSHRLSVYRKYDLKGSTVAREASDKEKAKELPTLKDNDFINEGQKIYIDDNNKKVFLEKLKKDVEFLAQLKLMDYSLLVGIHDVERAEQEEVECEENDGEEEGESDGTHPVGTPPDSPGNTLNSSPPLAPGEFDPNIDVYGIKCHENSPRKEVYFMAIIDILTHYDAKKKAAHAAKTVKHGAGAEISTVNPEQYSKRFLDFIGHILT
# [5] = biological target: Cyclin-dependent kinase 9 (Homo sapiens, UniProt P50750); assay: Inhibition of CDK9 in human HeLa cells lysate at 50 uM pre incubated for 15 mins followed by ATP acyl phosphate probe addition and measured after 10 mins by LC-MS/MS analysis relative to control; format: subcellular; settings: time 25.0 min
# Procedure, shortened: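 KiNativ profiling in HeLa lysate (5 mg/mL total protein). Lysate incubated 15 min with inhibitor at 50, 10, 2, 0.8 or 0 μM. ATP or ADP acylphosphate probe then added (5 μM final) and reacted 10 min. Reaction stopped with urea and analysed by targeted MS, using up to four fragment ions per kinase peptide-probe conjugate. % inhibition taken against untreated lysate. Run in duplicate.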
# [6] = biological target: Interleukin-1 receptor-associated kinase 1 (Homo sapiens, UniProt P51617); assay: Inhibition of IRAK1 in human HeLa cells lysate at 50 uM pre incubated for 15 mins followed by ATP acyl phosphate probe addition and measured after 10 mins by LC-MS/MS analysis relative to control; format: subcellular; settings: time 25.0 min
# [7] = biological target: T2, Serine/threonine-protein kinase TAO2 (Homo sapiens) (UniProt Q9UL54); assay: Inhibition of TAO2 in human HeLa cells lysate at 2 uM pre incubated for 15 mins followed by ATP acyl phosphate probe addition and measured after 10 mins by LC-MS/MS analysis relative to control; format: subcellular; settings: time 25.0 min
# T2 sequence (whole entry): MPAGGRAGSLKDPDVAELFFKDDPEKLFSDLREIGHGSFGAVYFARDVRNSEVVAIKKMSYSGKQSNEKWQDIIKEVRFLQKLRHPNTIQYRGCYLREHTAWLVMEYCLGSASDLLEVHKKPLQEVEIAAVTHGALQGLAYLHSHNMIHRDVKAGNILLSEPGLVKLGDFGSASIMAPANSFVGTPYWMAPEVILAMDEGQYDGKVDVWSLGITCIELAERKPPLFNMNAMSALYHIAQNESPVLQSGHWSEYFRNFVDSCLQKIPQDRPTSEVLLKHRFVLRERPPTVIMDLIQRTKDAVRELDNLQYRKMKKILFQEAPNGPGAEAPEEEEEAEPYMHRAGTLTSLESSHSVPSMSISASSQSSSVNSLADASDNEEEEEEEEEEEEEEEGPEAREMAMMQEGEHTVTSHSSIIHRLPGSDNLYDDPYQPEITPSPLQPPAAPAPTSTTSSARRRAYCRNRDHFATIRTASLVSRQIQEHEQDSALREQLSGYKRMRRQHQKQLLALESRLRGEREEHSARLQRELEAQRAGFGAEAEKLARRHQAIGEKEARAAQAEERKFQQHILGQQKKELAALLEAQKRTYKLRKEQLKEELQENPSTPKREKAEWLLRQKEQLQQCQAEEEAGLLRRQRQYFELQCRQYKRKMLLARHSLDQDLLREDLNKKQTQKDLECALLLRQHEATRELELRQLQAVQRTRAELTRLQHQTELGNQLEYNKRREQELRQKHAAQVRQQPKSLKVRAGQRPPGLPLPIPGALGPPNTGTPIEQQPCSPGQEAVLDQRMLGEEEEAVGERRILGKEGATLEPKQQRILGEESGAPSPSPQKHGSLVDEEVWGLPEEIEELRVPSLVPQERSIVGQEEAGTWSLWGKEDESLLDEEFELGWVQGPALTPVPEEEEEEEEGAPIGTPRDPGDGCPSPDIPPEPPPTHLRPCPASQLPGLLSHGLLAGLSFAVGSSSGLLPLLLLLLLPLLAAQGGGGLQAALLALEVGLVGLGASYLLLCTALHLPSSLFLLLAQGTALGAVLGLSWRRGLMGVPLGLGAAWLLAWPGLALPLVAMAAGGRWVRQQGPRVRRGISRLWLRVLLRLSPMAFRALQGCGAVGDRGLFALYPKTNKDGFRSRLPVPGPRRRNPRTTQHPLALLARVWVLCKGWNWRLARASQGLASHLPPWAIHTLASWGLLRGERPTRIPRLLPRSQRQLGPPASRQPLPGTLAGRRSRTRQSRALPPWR
# [8] = biological target: T1, Phosphatidylinositol 5-phosphate 4-kinase type-2 alpha (Homo sapiens); assay: Inhibition of PIP5K2A in human HeLa cells lysate at 2 uM pre incubated for 15 mins followed by ATP acyl phosphate probe addition and measured after 10 mins by LC-MS/MS analysis relative to control; format: subcellular; settings: time 25.0 min
# [9] = biological target: Hepatocyte growth factor receptor (Homo sapiens, UniProt P08581); assay: Inhibition of MET in human HeLa cells lysate at 2 uM pre incubated for 15 mins followed by ATP acyl phosphate probe addition and measured after 10 mins by LC-MS/MS analysis relative to control; format: subcellular; settings: time 25.0 min
# [10] = AUCinfinity in Sprague-Dawley rat at 2 mg/kg, po measured up to 8 hrs by LC-MS/MS analysis; format: ADME, organism-based; settings: in vivo
# Procedure, shortened: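 Sprague-Dawley rats given one intravenous dose or one oral dose of 2 mg/kg. Plasma drug concentrations were followed over time, with samples taken out to 8 hr after dosing. PK parameters (clearance, volume of distribution, half-life, oral bioavailability, Cmax) were calculated from these concentration–time data.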
# [11] = Toxicity in C57Bl/6 mouse assessed as effect on alkaline phosphatase level at 50 mg/kg, ip for 14 days (reference value: 51 U/L); format: organism-based; settings: in vivo, 336 h, time 14 day
# Glycogen synthase kinase-3 beta, sequence (P49841 whole entry, looked up, canonical isoform): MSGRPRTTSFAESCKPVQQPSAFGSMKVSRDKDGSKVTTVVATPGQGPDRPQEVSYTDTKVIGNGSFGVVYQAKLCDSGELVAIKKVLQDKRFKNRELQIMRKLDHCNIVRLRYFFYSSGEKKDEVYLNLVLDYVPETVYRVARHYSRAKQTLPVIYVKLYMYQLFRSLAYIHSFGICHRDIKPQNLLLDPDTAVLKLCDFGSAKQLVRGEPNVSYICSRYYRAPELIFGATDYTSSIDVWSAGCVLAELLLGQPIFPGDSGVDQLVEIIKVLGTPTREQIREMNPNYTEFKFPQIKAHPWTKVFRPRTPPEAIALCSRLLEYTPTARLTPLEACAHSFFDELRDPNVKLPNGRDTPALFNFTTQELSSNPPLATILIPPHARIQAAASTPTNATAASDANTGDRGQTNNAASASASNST
# Hepatocyte growth factor receptor, sequence (P08581 whole entry): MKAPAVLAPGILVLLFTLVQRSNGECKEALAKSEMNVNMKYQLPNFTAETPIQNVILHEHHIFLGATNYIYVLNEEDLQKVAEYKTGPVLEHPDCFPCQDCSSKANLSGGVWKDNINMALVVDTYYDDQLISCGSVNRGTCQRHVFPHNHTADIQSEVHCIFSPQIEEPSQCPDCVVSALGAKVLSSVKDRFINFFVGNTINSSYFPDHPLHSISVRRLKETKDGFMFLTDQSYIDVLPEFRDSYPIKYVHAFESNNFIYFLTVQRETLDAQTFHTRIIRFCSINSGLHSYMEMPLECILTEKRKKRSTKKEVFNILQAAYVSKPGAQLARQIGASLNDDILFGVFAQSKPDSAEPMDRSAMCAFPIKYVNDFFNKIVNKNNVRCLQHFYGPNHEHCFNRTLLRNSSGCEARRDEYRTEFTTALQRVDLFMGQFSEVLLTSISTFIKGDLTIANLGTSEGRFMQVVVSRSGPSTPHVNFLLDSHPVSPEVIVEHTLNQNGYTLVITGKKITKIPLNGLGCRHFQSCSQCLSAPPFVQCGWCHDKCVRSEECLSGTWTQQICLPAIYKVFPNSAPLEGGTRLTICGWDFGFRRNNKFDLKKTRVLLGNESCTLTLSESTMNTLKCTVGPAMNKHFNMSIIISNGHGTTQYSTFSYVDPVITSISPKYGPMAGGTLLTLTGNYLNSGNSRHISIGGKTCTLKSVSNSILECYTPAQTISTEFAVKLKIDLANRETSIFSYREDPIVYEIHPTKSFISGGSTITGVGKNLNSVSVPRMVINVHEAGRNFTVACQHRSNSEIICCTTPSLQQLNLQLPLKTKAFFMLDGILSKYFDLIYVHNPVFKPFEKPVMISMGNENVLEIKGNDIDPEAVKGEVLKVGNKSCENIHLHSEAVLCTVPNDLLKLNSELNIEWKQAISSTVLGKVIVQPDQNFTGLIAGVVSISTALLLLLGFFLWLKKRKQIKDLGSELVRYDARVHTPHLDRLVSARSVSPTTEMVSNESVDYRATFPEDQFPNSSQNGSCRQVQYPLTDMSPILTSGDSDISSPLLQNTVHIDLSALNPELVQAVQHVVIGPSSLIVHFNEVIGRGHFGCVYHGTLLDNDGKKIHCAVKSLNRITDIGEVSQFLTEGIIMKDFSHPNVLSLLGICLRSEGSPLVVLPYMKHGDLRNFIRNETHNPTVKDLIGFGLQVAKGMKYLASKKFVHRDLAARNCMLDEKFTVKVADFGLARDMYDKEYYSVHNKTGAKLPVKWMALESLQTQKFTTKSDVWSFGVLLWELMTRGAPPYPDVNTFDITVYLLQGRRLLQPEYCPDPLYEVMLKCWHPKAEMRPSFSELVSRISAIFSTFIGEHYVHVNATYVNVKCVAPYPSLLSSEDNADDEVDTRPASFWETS
# Tyrosine-protein kinase Fer, sequence (P16591 whole entry): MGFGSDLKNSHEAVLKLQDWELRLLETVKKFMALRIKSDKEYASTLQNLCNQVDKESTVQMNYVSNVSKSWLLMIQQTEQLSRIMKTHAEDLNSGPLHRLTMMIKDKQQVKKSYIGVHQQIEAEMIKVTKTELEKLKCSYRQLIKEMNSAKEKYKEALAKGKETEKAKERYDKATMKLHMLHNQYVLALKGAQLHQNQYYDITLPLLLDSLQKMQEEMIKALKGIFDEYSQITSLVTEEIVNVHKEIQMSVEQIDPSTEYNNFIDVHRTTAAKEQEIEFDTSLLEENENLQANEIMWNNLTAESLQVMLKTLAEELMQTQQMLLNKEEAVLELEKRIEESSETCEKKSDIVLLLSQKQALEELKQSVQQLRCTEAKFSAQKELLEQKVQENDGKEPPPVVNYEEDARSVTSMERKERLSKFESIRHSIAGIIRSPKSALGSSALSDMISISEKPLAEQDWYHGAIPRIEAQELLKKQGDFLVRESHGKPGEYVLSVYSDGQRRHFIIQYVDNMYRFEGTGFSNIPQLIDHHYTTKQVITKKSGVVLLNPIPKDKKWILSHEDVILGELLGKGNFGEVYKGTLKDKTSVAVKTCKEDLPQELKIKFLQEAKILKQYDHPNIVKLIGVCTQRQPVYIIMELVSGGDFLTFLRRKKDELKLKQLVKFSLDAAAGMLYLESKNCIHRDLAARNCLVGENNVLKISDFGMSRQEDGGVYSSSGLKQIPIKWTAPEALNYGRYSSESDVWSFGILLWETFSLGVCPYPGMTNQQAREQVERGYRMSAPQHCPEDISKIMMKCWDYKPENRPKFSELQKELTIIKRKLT
# Cyclin-dependent kinase 9, sequence (P50750 whole entry, the tested form may be a part): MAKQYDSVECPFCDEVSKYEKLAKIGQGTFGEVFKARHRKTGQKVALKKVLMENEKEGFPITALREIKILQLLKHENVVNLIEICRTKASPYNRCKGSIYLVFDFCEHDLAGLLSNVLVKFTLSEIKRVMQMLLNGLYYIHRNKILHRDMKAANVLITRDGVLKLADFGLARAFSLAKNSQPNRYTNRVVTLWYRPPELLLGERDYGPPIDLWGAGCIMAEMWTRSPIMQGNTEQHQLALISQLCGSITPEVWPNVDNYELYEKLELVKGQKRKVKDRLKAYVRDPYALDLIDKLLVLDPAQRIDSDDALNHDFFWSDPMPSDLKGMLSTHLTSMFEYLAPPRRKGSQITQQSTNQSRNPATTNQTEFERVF
# Interleukin-1 receptor-associated kinase 1, sequence (P51617 whole entry, looked up): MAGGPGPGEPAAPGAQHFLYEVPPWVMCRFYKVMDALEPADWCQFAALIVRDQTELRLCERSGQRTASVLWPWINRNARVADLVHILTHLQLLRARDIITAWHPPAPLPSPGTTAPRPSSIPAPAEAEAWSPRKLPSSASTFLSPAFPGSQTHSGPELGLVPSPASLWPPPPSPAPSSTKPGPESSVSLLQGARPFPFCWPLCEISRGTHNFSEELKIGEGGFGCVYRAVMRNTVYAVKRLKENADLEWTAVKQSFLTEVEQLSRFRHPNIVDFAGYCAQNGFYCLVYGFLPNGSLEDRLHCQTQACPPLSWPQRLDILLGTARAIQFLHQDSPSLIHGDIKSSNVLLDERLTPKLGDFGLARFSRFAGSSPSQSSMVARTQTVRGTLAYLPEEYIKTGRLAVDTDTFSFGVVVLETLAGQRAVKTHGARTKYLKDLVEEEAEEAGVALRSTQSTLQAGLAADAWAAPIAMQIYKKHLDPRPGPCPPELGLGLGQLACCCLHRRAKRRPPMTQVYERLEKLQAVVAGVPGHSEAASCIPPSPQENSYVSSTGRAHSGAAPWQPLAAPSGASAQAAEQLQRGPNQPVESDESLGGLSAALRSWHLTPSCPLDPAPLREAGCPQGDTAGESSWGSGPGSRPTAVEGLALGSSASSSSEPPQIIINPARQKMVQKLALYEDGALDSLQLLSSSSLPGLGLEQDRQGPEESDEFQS
smiles,measurement,setting,value
CCOc1cc(N2CCC(O)CC2)ccc1Nc1ncc2c(n1)N(C)c1ccccc1C(=O)N2C,IC50,[1],> 50 µM
same,inhibition at 50 µM,[2],-14.3%
same,inhibition,[3],22.3%
same,inhibition,[4],1%
same,inhibition,[5],-0.3%
same,inhibition,[6],-8.3%
same,inhibition,[7],-8.5%
same,inhibition,[8],-4.6%
same,inhibition,[9],38%
same,AUC(0-inf),[10],1.9 µM·h
same,Activity,[11],235 U/L

# Reference: ChEMBL document CHEMBL5661979, “Pharmacological inhibition of BMK1 suppresses tumor growth through promyelocytic leukemia protein” (Cancer Cell, 2010)
